Experiment: Inhibition of GST-tagged mouse Mcl-1 (152 to 309 residues)/FITC-labelled Bim (unknown origin) protein protein interaction at 100 uM by fluorescence polarization method relative to control
Outline: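 Single-point fluorescence polarization competition at 100 μM. GST-tagged mouse Mcl-1(152–309) (20 nM stock in PBS, 0.005% Tween 20) was mixed with the compound in PBS containing 25% DMSO and 0.005% Tween 20. FITC-Bim-BH3 (10 nM stock in PBS, 5% DMSO) was then added and shaken 3 min at room temperature. Polarization (mP) was read at ex 480/em 535 nm, and percent inhibition is relative to control.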

| inhibition | SMILES |
| --- | --- |
| 25% | [N-]=[N+]=NS(=O)(=O)c1ccc(CN2Cc3c(Cl)cccc3C(Sc3ccccc3)C2)cc1 (configuration not stated) |
| < 5% | O=C(S)c1ccc(OC(F)(F)F)cc1 |
| < 5% | COc1cc(OC)cc(C(=O)S)c1 |
| < 5% | CC1(C)CCN(c2ccc(C(=O)S)cc2)CC1 |
| < 5% | Cc1nc(-c2ccccc2)sc1C(=O)S |
| 14% | [N-]=[N+]=NS(=O)(=O)c1ccc2ccc(S(=O)(=O)NCCSc3ccccc3)cc2c1 |
| < 5% | O=C(S)c1cccc([N+](=O)[O-])c1 |
| < 5% | COc1cc2c(cc1OC)C(O)N(CC(=O)O)CC2 (configuration not stated) |
| < 5% | OC(=S)c1ccccc1 |
| < 5% | O=C(S)c1cccc2ccccc12 |
| < 5% | O=C(S)c1ccco1 |
| < 5% | O=C(S)c1ccno1 |
